# Reference: publication PMC6645225 (ACS Omega, 2018)
# “Also recorded” adds a separate entry of the source.
# Columns and labels:
# CYP1A1 [1] = target: T1, CYP1A1 (Homo sapiens, UniProt P04798); experiment: CYP1A1 inhibition in yeast microsomes; assay type: biochemical
# T1 sequence (P04798 1-512): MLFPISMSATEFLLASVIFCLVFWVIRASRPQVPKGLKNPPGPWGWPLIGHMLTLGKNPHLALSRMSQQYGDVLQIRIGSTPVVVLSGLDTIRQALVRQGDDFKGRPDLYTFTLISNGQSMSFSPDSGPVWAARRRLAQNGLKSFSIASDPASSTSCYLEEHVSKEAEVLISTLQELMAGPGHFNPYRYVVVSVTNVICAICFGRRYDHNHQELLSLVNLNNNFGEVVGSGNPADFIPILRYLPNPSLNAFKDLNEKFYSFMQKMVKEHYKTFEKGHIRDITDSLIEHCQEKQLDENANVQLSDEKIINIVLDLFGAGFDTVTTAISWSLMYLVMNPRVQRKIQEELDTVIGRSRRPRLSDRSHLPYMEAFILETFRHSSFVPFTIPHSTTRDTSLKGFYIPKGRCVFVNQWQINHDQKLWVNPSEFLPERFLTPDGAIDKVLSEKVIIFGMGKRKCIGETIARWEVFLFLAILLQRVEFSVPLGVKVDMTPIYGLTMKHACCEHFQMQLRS
# How it was run: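 Human CYP1A1 expressed in yeast microsomes (Sacchrosomes). […] IC50 from a four-parameter variable-slope sigmoidal (Hill) fit of uninhibited fraction against inhibitor concentration.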
# CYP1B1 [2] = target: T2, CYP1B1 (Homo sapiens, UniProt Q16678); experiment: CYP1B1 inhibition in Sacchrosomes; assay type: biochemical
# T2 sequence (Q16678 1-543): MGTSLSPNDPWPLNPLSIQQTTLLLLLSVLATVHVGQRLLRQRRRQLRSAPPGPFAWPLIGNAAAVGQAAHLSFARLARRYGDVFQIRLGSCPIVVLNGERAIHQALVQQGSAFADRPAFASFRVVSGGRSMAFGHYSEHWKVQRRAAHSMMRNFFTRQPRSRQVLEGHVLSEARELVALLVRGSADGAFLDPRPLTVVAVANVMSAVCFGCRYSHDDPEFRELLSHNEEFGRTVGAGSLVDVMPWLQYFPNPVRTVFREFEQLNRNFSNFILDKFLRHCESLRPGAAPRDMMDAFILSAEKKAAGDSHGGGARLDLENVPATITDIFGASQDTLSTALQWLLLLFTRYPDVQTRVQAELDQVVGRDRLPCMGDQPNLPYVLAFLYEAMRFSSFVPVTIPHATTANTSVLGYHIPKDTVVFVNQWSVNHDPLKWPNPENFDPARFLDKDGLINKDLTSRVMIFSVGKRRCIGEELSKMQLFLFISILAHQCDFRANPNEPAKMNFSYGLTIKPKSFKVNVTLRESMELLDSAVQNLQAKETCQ
# How it was run: (§1)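 Kinetic microplate assay, 15 min reaction, using recombinant human P450s expressed in S. cerevisiae microsomes. Run in 100 mM potassium phosphate pH 7.4 with an NADPH-regenerating system (final: 0.04 units G6PDH, 1.3 mM NADP+, 3.3 mM glucose-6-phosphate, 3.3 mM MgCl2, 50 μM sodium citrate). Reaction started with substrate plus NADPH system. Test compound serially diluted from 20 μM final (CYP2E1: from 10 μM), 0.5% DMSO final. IC50 from Hill fit.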
# [3] = tested on: CYP2A6, CYP2B6, CYP2C8, CYP2C9, CYP2C18, CYP2C19, CYP2D6, CYP2E1, CYP3A4; experiment: CYP2 and CYP3 subfamily panel inhibition in Sacchrosomes; assay type: biochemical; details: human, pH 7.4
# How it was run: as §1
# CYP1A2 [4] = target: T3, CYP1A2 (Homo sapiens, UniProt P05177); experiment: CYP1A2 inhibition in Sacchrosomes; assay type: biochemical
# T3 sequence (P05177 1-516): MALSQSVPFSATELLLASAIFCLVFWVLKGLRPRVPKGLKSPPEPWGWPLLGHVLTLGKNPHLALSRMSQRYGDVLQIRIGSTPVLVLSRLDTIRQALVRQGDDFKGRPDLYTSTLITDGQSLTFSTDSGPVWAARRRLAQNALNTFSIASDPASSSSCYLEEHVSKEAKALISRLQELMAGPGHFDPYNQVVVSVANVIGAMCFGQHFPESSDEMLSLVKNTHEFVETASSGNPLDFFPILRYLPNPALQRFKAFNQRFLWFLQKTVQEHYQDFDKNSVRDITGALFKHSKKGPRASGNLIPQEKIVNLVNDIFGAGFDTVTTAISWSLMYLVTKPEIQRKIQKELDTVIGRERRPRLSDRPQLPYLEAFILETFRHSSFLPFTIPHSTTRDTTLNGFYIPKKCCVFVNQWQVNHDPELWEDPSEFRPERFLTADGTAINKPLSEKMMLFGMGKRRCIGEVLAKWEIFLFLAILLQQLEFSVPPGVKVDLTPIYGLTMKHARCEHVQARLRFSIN
# How it was run: as §1
# CYP1A1 [5] = target: T1, CYP1A1; experiment: CYP1A1 inhibition in live HEK293 cells overexpressing CYP1A1; assay type: cell-based; details: for inhibition at 10 µM: human, live HEK293 cells overexpressing CYP1A1, % inhibition of CYP1A1 at 10 μM (Mean ± SD) HEK293 cells, HEK293 cells overexpressing CYP1A1; for selectivity for CYP1A1 over CYP1B1: ratio of live cell IC50 values CYP1B1/CYP1A1
# CYP1A2 [6] = target: T3, CYP1A2; experiment: CYP1A2 inhibition in live human HEK293 cells; assay type: cell-based
# How it was run: (§2)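 Live recombinant HEK293 cells, each expressing a single human CYP isoform. IC50 from a four-parameter variable-slope sigmoidal (Hill) fit of uninhibited fraction against inhibitor concentration.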
# CYP1B1 [7] = target: T2, CYP1B1; experiment: CYP1B1 inhibition in live human HEK293 cells; assay type: cell-based
# How it was run: as §2
# CYP3A4 = CYP3A4 (Homo sapiens, UniProt P08684); experiment: CYP3A4 inhibition in live human HEK293 cells; assay type: cell-based
# Chain of CYP3A4 (P08684 whole entry): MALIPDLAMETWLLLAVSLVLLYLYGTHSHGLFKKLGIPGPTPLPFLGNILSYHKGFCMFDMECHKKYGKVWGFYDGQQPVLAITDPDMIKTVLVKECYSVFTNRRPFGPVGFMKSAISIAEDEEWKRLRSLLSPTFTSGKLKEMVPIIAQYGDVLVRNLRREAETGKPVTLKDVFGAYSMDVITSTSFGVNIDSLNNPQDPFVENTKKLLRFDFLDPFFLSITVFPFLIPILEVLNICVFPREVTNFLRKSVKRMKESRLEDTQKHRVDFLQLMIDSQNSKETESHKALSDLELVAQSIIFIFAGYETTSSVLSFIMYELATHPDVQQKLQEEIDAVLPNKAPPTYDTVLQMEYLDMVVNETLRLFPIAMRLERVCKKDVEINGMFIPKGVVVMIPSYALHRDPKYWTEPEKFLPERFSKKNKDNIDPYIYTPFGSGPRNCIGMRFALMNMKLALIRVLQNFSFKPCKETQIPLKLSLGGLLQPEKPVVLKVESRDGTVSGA
# How it was run: as §2
# CYP2D6 = CYP2D6 (Homo sapiens, UniProt P10635); experiment: CYP2D6 inhibition in live human HEK293 cells; assay type: cell-based
# Chain of CYP2D6 (P10635 whole entry): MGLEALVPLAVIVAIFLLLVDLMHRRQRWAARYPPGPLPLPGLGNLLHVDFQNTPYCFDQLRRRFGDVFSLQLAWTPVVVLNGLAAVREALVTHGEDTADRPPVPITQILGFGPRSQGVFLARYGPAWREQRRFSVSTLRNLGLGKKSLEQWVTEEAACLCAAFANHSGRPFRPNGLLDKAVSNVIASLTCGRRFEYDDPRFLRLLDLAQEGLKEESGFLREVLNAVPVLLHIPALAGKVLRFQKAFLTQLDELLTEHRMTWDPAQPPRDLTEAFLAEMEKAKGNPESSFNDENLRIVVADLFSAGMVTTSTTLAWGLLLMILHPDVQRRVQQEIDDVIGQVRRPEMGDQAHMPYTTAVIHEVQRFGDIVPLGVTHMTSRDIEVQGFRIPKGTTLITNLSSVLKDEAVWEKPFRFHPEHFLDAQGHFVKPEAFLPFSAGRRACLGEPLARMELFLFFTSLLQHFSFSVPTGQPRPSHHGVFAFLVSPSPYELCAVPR
# How it was run: as §2
# normal HEK293 cells = experiment: B[a]P toxicity in normal HEK293 cells; assay type: cell-based; details: Homo sapiens, HEK293, read-out: EC50 of B[a]P in normal HEK293 cells
# How it was run: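 Adherent HEK293 cells exposed to a concentration series of B[a]P; viability read by MTT assay. EC50 is the B[a]P concentration giving 50% loss of viability, taken from a dose–response curve of viability versus log B[a]P concentration.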
# [8] = Protection of CYP1A1-overexpressing HEK293 cells from B[a]P toxicity; assay type: cell-based, human; details: human, CYP1A1-overexpressing HEK293 cells
# How it was run: (§3)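 CYP1A1-expressing adherent HEK293 cells exposed to B[a]P at 0.05–100 μM, alone or with test compound. Viability read by MTT and checked by sulforhodamine B. EC50 (B[a]P concentration for 50% viability loss) taken from a dose–response curve of viability versus log B[a]P concentration, averaged over three independent experiments.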
# Calu-1 cells = experiment: FACS cell cycle analysis of Calu-1 lung cancer cells treated with B[a]P; assay type: cell-based, human; details: Calu-1 (p53-null); 4l at 3× IC50 before 15 μM B[a]P
# How it was run: (§4)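 CYP1A1 expression in the cells confirmed by western blot. Cells preincubated 20 h with test compound, exposed to 15 μM B[a]P for 3 h, then released into fresh medium for 57 h. Cells trypsinised, PBS-washed and fixed 1 h in 70% ethanol at −20 °C. Treated with RNase (0.5 mg/mL) and stained with propidium iodide (50 μg/mL) for 1 h at 4 °C in the dark. Single cells gated; about 10 000 events collected; % G0/G1, S and G2/M reported.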
# A549 cells = experiment: FACS cell cycle analysis of A549 lung cancer cells treated with B[a]P; assay type: cell-based, human; details: A549 (p53+); 4l at 3× IC50 before 15 μM B[a]P
# How it was run: as §4
# [9] = tested on: CYP1A1-overexpressing HEK293 cells; experiment: Protection of CYP1A1-overexpressing HEK293 cells from B[a]P toxicity; assay type: cell-based, human; details: compound at 3× IC50 concentration
# How it was run: as §3
SMILES,IC50 (CYP1A1 [1]),IC50 (CYP1B1 [2]),IC50 at 15 min [3],IC50 (CYP1A2 [4]),IC50 (CYP1A1 [5]),inhibition at 10 µM (CYP1A1 [5]),IC50 (CYP1A2 [6]),IC50 (CYP1B1 [7]),IC50 (CYP3A4),IC50 (CYP2D6),selectivity for CYP1A1 over CYP1B1 (CYP1A1 [5]),"inhibition at 10 µM (CYP1A1 [1]; human, % inhibition of CYP1A1 at 10 μM (Mean ± SD) Sacchrosomes, 10 μM, Sacchrosomes)",EC50 (normal HEK293 cells),EC50 [8],effect on B[a]P-mediated S-phase block (Calu-1 cells),effect on B[a]P-mediated S-phase block (A549 cells),protection from CYP1A1-mediated B[a]P toxicity [9]
"COc1c(C(=O)C=Cc2ccsc2)c(O)c(OC)c2occc12 [3r, 1-(6-Hydroxy-4,7-dimethoxybenzofuran-5-yl)-3-(thiophen-3-yl)prop-2-en-1-one]",280 ± 30 nM,780 ± 40 nM,> 20000 nM,4200 ± 800 nM,–,–,–,–,–,–,–,–,–,–,–,–,–
"c1ccc2c(c1)cc1ccc3cccc4ccc2c1c34 [B[a]P, benzo[a]pyrene, reference compound]",–,–,–,–,–,–,–,–,–,–,–,–,14000 nM,1400 nM,–,–,–
"COc1c(C(=O)C=Cc2cccnc2)c(O)c(OC)c2occc12 [3g, 1-(6-Hydroxy-4,7-dimethoxybenzofuran-5-yl)-3-(pyridin-3-yl)prop-2-en-1-one]",340 ± 30 nM,660 ± 40 nM,> 20000 nM,170 ± 20 nM,470 nM,99%,–,270 nM,–,–,–,97%,–,–,–,–,completely protected

# More lines, main results first:
IC50 (CYP1A1 [1]),IC50 (CYP1B1 [2]),IC50 at 15 min [3],IC50 (CYP1A2 [4]),IC50 (CYP1A1 [5]),inhibition at 10 µM (CYP1A1 [5]),IC50 (CYP1A2 [6]),IC50 (CYP1B1 [7]),IC50 (CYP3A4),IC50 (CYP2D6),selectivity for CYP1A1 over CYP1B1 (CYP1A1 [5]),"inhibition at 10 µM (CYP1A1 [1]; human, % inhibition of CYP1A1 at 10 μM (Mean ± SD) Sacchrosomes, 10 μM, Sacchrosomes)",SMILES,EC50 (normal HEK293 cells),EC50 [8],effect on B[a]P-mediated S-phase block (Calu-1 cells),effect on B[a]P-mediated S-phase block (A549 cells),protection from CYP1A1-mediated B[a]P toxicity [9]
–,–,–,–,1840 ± 140 nM,87%,> 10000 nM,566 ± 80 nM,> 10000 nM,> 10000 nM,–,–,"COc1c2c(c(OC)c3occc13)OC(c1ccccc1)CC2=O (stereo not drawn) [4a, 4,9-Dimethoxy-7-phenyl-6,7-dihydro-5H-furo[3,2-g]chromen-5-one]",–,–,–,–,–
–,–,–,–,450 ± 60 nM,–,> 10000 nM,4160 ± 250 nM,> 10000 nM,> 10000 nM,9.2 fold,–,"COc1c2c(c(OC)c3occc13)OC(c1cccnc1)CC2=O (stereo not drawn) [4e, 4,9-Dimethoxy-7-(pyridin-3-yl)-6,7-dihydro-5H-furo[3,2-g]chromen-5-one]",–,–,–,–,–
–,–,–,–,140 ± 40 nM,–,> 10000 nM,23800 ± 1200 nM,> 10000 nM,> 10000 nM,170 fold,–,"COc1c2c(c(OC)c3occc13)OC(c1ccc(F)c(Br)c1)CC2=O (stereo not drawn) [4l, 7-(3-Bromo-4-fluorophenyl)-4,9-dimethoxy-6,7-dihydro-5H-furo[3,2-g]chromen-5-one]",–,–,restored into the cell cycle; also recorded: preponderantly released from the block; also recorded: prevented manifestation of B[a]P-mediated S-phase block,restored into the cell cycle; also recorded: preponderantly released from the block; also recorded: prevented manifestation of B[a]P-mediated S-phase block,completely protected
